TRPML3 ag – human TRPML3 channel agonists, primary screen, cell-based, HEK293 TRPML3-YFP, Fluo-8 calcium fluorescence, 3 µM; 220,000 tested, 0.29% active; 100% = the carbachol control signal; activation, % at 3 µM;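 active means activation above its plate's cutoff, the mean activation of the plate's test wells plus 3 SD, cut at about 12% in these data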;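 further: 0% = DMSO only wells and 100% = carbachol wells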
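system = HEK293 cells stably carrying human TRPML3-YFP | doses = one concentration, 3 µM nominal, 0.3% DMSO | timing = dye loading 1 h 37 °C then 30 min ambient, 125 s read | detection = Fluo-8 calcium dye fluorescence, ex 470-495, em 515-575 nm | benchmarks = high control carbachol 87 µM, low control DMSO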
OX1R antag-1 – antagonists of human orexin 1 receptor (OX1R); inhibition, % at 6.6 µM; 330,000 tested, 1.8% active; AID 485270, 2010; OX1R-expressing cells, FRET antagonist read-out; in the data active means inhibition mostly above about 38%, no sharp cut-off; inactive means mostly below about 40%;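 further: 0% = agonist challenge alone and 100% = reference antagonist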
Target sequence (O43613 whole entry, looked up): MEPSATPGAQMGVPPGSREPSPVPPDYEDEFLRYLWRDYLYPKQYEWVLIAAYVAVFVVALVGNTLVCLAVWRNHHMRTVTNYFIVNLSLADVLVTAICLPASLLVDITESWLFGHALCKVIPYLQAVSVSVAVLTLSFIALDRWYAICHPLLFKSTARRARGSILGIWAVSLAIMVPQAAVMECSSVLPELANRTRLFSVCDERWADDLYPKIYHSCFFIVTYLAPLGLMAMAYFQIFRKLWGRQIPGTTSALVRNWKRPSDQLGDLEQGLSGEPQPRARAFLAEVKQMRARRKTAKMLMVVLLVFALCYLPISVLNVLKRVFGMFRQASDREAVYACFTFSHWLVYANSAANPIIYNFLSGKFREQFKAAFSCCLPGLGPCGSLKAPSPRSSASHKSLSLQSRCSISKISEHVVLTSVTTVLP
CHO parental Ca – ATP-evoked calcium signal inhibitors, parental CHO, primary screen, counter-screen for OX1R antagonist project, cell-based, fluorescence, Fluo-8 calcium dye; inhibition, % at 5.6 µM; parental CHO-K1, ATP-induced calcium, Fluo-8 fluorescence; AID 463079, 2010; 330,000 tested, 0.63% active;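 active means inhibition above that plate's mean sample inhibition plus 3 SD, cut at about 26% in these data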;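 further: 0% = ATP-challenged DMSO wells and 100% = DMSO wells without ATP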
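Material – parental CHO cells · Reagent – ATP stimulus · Compound – single nominal dose of 5.6 µM per compound · Detection – Fluo-8 fluorescence · Read-out basis – percent inhibition of calcium signal · Controls – ATP-challenged DMSO wells low, unchallenged DMSO wells high · Repeats – no replicates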
GPR7 antag – GPR7 receptor antagonists, primary screen, cell-based, fluorescence, single concentration; Neuropeptides B/W receptor type 1 (Homo sapiens), P48145; GPR7-expressing cells, fluorescence antagonist assay; inhibition, % at 4.4 µM; 290,000 tested, 1.1% active; AID 1861, 2009; in the data active means inhibition above about 16%, passing the limit was not always enough;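 further: cells stimulated with the agonist NPW; 0% = agonist with vehicle and 100% = vehicle without agonist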
zfTRPN1 agonist – zebrafish TRPN1 channel agonists, primary screen, cell-based, HEK293, calcium fluorescence | activation, % at 3 µM | 220,000 tested, 0.18% active | HEK293 zebrafish TRPN1-YFP, Fluo-8 calcium fluorescence; 100% = response to 87 µM carbachol | transient receptor potential cation channel N1 (TRPN1/NompC), Danio rerio;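 active means activation above its plate's cutoff, the mean activation of test wells on that plate plus 3 SD, cut at about 19% in these data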;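 further: 0% = DMSO alone and 100% = 87 µM carbachol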
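System: zebrafish TRPN1-YFP in HEK293 cells / Dosing: 3 µM single point / Timing: dye loading 1 h at 37 °C, then 30 min room temperature / Signal: Fluo-8 calcium fluorescence, excitation 470-495 nm, emission 515-575 nm / Read-out basis: percent activation from peak over basal fluorescence ratio, control-normalized / Control set: high carbachol 87 µM, low DMSO alone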
OX1R antag-2 – OX1R (HCRTR1) antagonists, primary screen, fluorescence, CHO/OX1R cells, Fluo-8 calcium, orexin A | Fluo-8 calcium fluorescence | inhibition, % at 5 µM | 330,000 tested, 0.43% active;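 active means inhibition above its plate's threshold, mean inhibition of all tested compounds on the plate plus 3 SD, cut at about 37% in these data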;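 further: 0% = orexin A challenge wells and 100% = SB-334867-A antagonist wells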
* marks the source's active call; other numbers are inactive results; . = no result given. This is a sample that favours compounds with a hit; in the whole collection about 3.2% have one here.

SMILES	TRPML3 ag	OX1R antag-1	CHO parental Ca	GPR7 antag	zfTRPN1 agonist	OX1R antag-2
CC1CCN(S(=O)(=O)c2ccc(NC(=O)c3ccncc3)cc2)CC1	.	16	1	4	.	1
CCCN1C(=O)/C(=C/c2ccc(OCC(=O)OCC)cc2)NC1=S	2	.	.	-17	11	.
CCc1ccc(NC(=O)Cn2nc(C(=O)O)c3ccccc3c2=O)cc1	.	26	-5	-14	.	-8
O=C(N/N=C/c1ccc([N+](=O)[O-])cc1)c1cccnc1	.	72*	2	3	.	-18
CN(c1ccc(C(=O)N2CCCCC2)cc1)S(=O)(=O)c1ccccc1	2	59	38*	-1	2	42*
O=C(COc1ccccc1C(=O)c1cnn(-c2ccccc2)c1)Nc1ccccc1	0	24	-17	-3	0	-17
C=CC[C@H](CC(=O)NCCO)C(=O)N[C@@H](COC(=O)[C@@H](CC=C)Cc1ccc(F)cc1)Cc1ccccc1	.	3	-31	.	.	-28
c1cc2c3c(cccc3c1)C(N1CCCCCC1)=N2	0	27	-1	32*	0	-1
CSc1oc(-c2ccccc2)nc1S(=O)(=O)c1ccc(C)cc1	1	16	29*	-7	-1	-26
Cc1cc(NC(=O)COc2c(C)cccc2C)no1	0	12	6	-3	-1	-17
CC1(c2ccccc2)NC(=O)N(CC(=O)N2CCN(S(=O)(=O)c3c(F)cccc3F)CC2)C1=O (stereo unspecified)	.	-1	11	.	.	-11
COc1ccc(N(CC(=O)NCc2ccco2)C(=O)CCC(=O)Nc2nccs2)cc1	.	7	-4	-5	.	-23
CCC1CCCCN1S(=O)(=O)c1ccc(C(=O)N(CCCN(C)C)c2nc3cc4c(cc3s2)OCO4)cc1 (stereo unspecified)	.	23	-13	18	.	-15
CCOC(=O)CC1CCCCN1C(=O)c1cc(COc2cccc3cnccc23)on1 (stereo unspecified)	.	48*	53*	21	.	26
COc1ccc2cc(C(=O)/C=C/c3cc(OC)c(OC)c(OC)c3)ccc2c1	.	70*	-19	14	.	24
Cc1ccc(C(=O)N2CCc3ccccc32)o1	0	21	-8	-8	-3	-2
COc1cc(NC(=O)CSc2nnnn2Cc2ccccc2)cc(OC)c1	-1	22	-12	13	1	-14
Oc1c(I)cc(Cl)c2cccnc12	1	61*	41*	-5	1	49*
O=[N+]([O-])c1ccc2c(c1)nc1n2CCSC1	0	18	-9	-6	1	-8
O=C(OCC#CCSc1nnc(-c2cccc3ccccc23)o1)c1cccs1	1	56*	-11	-18	2	3
O=C(NCCn1cc(SCc2ccccc2F)c2ccccc21)c1c(F)cccc1F	1	26	80*	13	0	2
O=C(Nc1nc2ccccc2s1)c1ccc(Cl)s1	1	43*	-12	-14	2	-8
COc1ccc(/C=N/NC(=O)c2cc(C(C)(C)C)[nH]n2)cc1COc1ccc(F)cc1F	-1	16	-14	-18	-1	-28
O=C(Cn1cnc2c(NCc3ccccc3)ncnc21)NCCc1cc2ccccc2[nH]1	.	34*	-2	.	.	13
CC(C)=CCC12Oc3cc(O)ccc3C1(O)Oc1cc3c(c(O)c1C2=O)C=CC(C)(C)O3 (stereo unspecified)	.	10	44*	.	.	-13
COc1ccc(Cl)cc1NC(=O)CN(C)C(=O)C1COc2ccccc2O1 (stereo unspecified)	.	12	-8	.	.	-17

Bioassay records from PubChem.
